Like-named read-outs stand apart in the source and are kept apart here.
Assays:
Format in all cases: in vivo, mouse
[1] = test system: U87 MG glioblastoma xenografts; assay: Biodistribution study in tumor xenograft mice
Method in brief: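 Tumour xenograft mice were injected with the tracer, with or without Olaparib pre-injection. Mice were euthanized at 90 min p.i. and organ radioactivity was counted, expressed as %ID/g (n = 4, mean ± SD). Tumour-to-non-target tissue ratios, including tumour/brain and tumour/muscle, were calculated.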

U87 MG tumor [2] = conditions: for Tumor to brain ratio: ex vivo
U87 MG tumor [3] = assay: Autoradiography of resected tissues
Method in brief: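 U87 MG tumour-bearing mice got the 18F-labelled fluorescent PARP1 tracer alone, or the tracer 30 min after Olaparib as a blocking agent. Tumour, brain and muscle were resected, and tumour slices were imaged by autoradiography beside H&E staining. Tissue/muscle ratios were calculated for tumours and brains in the non-blocked and blocked groups.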

Ex vivo blood half-life = conditions: tail vein injection, 27 μCi, 100 μl
Method in brief: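 For blood clearance, the tracer was given by tail vein. Blood was collected at 5, 15, 30, 60 and 120 min, weighed and γ-counted, and expressed as %IA/g (n = 4). A weighted t1/2 was derived.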

[4] = test system: U87 MG glioblastoma xenografts; assay: Small animal PET imaging of U87 MG glioblastoma xenografts
Method in brief: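 Mice carrying U87 MG xenografts in the right shoulder were given 100–200 μl tracer (80–160 mCi/μmol), e.g. 200 μCi in 100 μl 15 % PEG300/85 % 0.9 % saline. PET/CT gave coronal and axial reconstructions, and tumour uptake and SUV were derived. Blocked mice were pre-injected with a 50-fold excess of Olaparib (3.7 μmol in 100 μl of the same vehicle).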

[5] = blocked, pre-injection of Olaparib

- Tumor to muscle ratio ([1]; 90 min post injection): 4±0.6
- Metabolic stability in vivo (defluorination) ([1]; U87 MG xenograft-bearing mice, bone uptake): quick metabolic defluorination
- Tumor to brain tissue ratio ([1]; biodistribution): 12±2.1
- Kidneys uptake [1, 5]: 0.4±0.1 %ID/g
- Liver uptake [1, 5]: 2.02± 0.2 %ID/g
- Kidneys uptake ([1]; non-blocked): 0.7±0.1 %ID/g
- Liver uptake ([1]; non-blocked): 3.8±0.4 %ID/g
- Tumor uptake ([1]; positive control group (non-blocked), 90 min p.i.): 0.78±0.1 %ID/g
- Tumor to brain ratio (U87 MG tumor [2]; autoradiography): ninefold
- Tumor to brain ratio (U87 MG tumor [2]; surface fluorescence imaging): sevenfold
- Brain to muscle ratio (autoradiography) (U87 MG tumor [3]; Olaparib-blocked mice): 1.02±0.22
- Tumor to muscle ratio (autoradiography) (U87 MG tumor [3]; Olaparib-blocked mice): 2.6±1.6
- Brain to muscle ratio (autoradiography) (U87 MG tumor [3]; non-blocked mice): 0.87± 0.48
- Tumor to muscle ratio (autoradiography) (U87 MG tumor [3]; non-blocked mice): 7.5±0.9
- Blood half-life, weighted t1/2 (Ex vivo blood half-life): 15.6 min
- Standardized uptake value (SUV) in U87 MG tumors ([4]; non-blocked): 1.10±0.53
- Uptake in U87 MG tumors ([4]; non-blocked): 0.78±0.1
- Standardized uptake value (SUV) in U87 MG tumors ([4]; pre-injection of an excess of Olaparib (50-fold)): 0.10±0.06
Compound: CC1=CC(C)=[N+]2C1=Cc1ccc(CCC(=O)N3CCN(C(=O)c4cc(Cc5n[nH]c(=O)c6ccccc56)ccc4F)CC3)n1[B-]2(F)[18F] (stereo not drawn) [[^18F]PARPi-FL]
- Reduction of uptake in blocked U87 MG tumors ([1]; blocked U87 MG tumors): 84%
- Reduction of tumor uptake in Olaparib-blocked organs (U87 MG tumor [2]; autoradiography): 66±9%
- Reduction of tumor uptake in Olaparib-blocked organs (U87 MG tumor [2]; surface fluorescence imaging): 74±12%
- Lowering of tumor to muscle ratio by blocking (U87 MG tumor [3]; Olaparib blocking): approximately 66%
- Overall reduction of tumor uptake in blocked mice (autoradiography) (U87 MG tumor [3]; Olaparib injected 30 min before tracer): 80±12%
- Organ uptake / excretion seen by PET ([4]; PET imaging): high uptake in the liver and in the intestinal tract

— article PMC4609241 (Molecular imaging and biology : MIB : the official …, 2015)
